Assay results published in ChEMBL document CHEMBL1133020, “Structure-based design, synthesis, and biological evaluation of novel pyrrolyl aryl sulfones: HIV-1 non-nucleoside reverse transcriptase inhibitors active at nanomolar concentrations” (J Med Chem, 2000).

Legend:
[1] = Selectivity index, ratio of CC50 to EC50; type: functional
In short: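 Ratio of CC50 (mock-infected MT-4 viability, MTT) to EC50 (protection of MT-4 cells from HIV-1 cytopathicity, MTT).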

MT4 [2] = experiment: 50% cytotoxic concentration against mock-infected MT-4 cells using MTT method; type: functional; conditions: Homo sapiens
In short: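 Viability of mock-infected MT-4 cells run in parallel with the antiviral assay; viable cells counted by MTT; CC50 = dose (µM) reducing viability by 50%.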

MT4 [3] = experiment: Effective concentration against HIV-1 induced cytopathicity in MT-4 cells using MTT method; type: functional, cell-based; conditions: Homo sapiens
In short: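 MT-4 cells acutely infected with HIV-1; inhibition of virus-induced cytopathicity; viable cells determined by MTT; EC50 = dose (µM) giving 50% protection from cytopathicity.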

Compound | Selectivity [1] | CC50 (MT4 [2]) | EC50 (MT4 [3])
CCOC(=O)c1cc(C)cn1S(=O)(=O)c1cc(Cl)ccc1N | > 2220 | > 200 µM | 0.09 µM
CCOC(=O)c1cc(COC)cn1S(=O)(=O)c1cc(Cl)ccc1N | > 500 | > 200 µM | 0.4 µM
C=Cc1cc(C(=O)OCC)n(S(=O)(=O)c2cc(Cl)ccc2N)c1 | 274 | 47 µM | 0.17 µM
CC(C)OC(=O)c1cc(CNc2ccccc2)cn1S(=O)(=O)c1cc(Cl)ccc1N | 200 | 40 µM | 0.2 µM
CCOC(=O)c1cccn1S(=O)(=O)c1cc(Cl)ccc1N | > 1430 | > 200 µM | 
CC(C)OC(=O)c1cc(CO)cn1S(=O)(=O)c1cc(Cl)ccc1N | 1160 | 116 µM | 0.1 µM
CCOC(=O)c1cc(CNc2ccccc2)cn1S(=O)(=O)c1cc(Cl)ccc1N | > 55.5 | > 200 µM | 3.1 µM
CCOC(=O)c1cc(C(C)O)cn1S(=O)(=O)c1cc(Cl)ccc1N (stereo unspecified) | 460 | 115 µM | 0.25 µM
CCOC(=O)c1cccn1S(=O)(=O)c1c(N)cccc1Cl | 2.5 | 180 µM | 72 µM
CCOC(=O)c1cccn1S(=O)(=O)c1cc(Cl)ccc1-n1cccc1 |  | 110 µM | > 110 µM
CCOC(=O)c1cc(CO)cn1S(=O)(=O)c1cc(Cl)ccc1N | 5330 | 240 µM | 0.045 µM
CCOC(=O)c1cc(COc2ccccc2)cn1S(=O)(=O)c1cc(Cl)ccc1N | > 49 | > 200 µM | 4.1 µM
Cc1ccnc2c1NC(=O)c1cccnc1N2C1CC1 [NEVIRAPINE] |  | > 200 µM | 0.35 µM
